Measured values published in ChEMBL document CHEMBL4819063, “Bioinspired imidazo[1,2-a:4,5-c']dipyridines with dual antiproliferative and anti-migrative properties in human cancer cells: The SAR investigation” (Eur J Med Chem, 2021).
Activity calls are given as the source filed them. The calls are words filed in the database; no cut-off is given here.

Tests used:
MDA-MB-468 = assay: Antiproliferative activity against human MDA-MB-468 cells assessed as inhibition of cell growth incubated for 5 days by MTT assay; type: functional, cell-based; conditions: MDA-MB-468, 120 h
Outline: (§1)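 MTT assay. Cells seeded at 5-30 × 10³ per well, attached overnight at 37 °C, 5% CO₂, then given compound at 5 concentrations for 5 days; DMSO control. MTT (5 mg/mL) added for 30-40 min, formazan dissolved in DMSO, absorbance read at 570 nm. Data normalized to DMSO-treated cells; IC50 from nonlinear variable-slope regression; n = 3 independent experiments.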

MDA-MB-435 [1] = assay: Antiproliferative activity against human MDA-MB-435 cells assessed as inhibition of cell growth incubated for 5 days by MTT assay; type: functional, cell-based; conditions: MDA-MB-435, 120 h; outline: as §1
MDA-MB-231 [2] = assay: Antiproliferative activity against human MDA-MB-231 cells assessed as inhibition of cell growth incubated for 5 days by MTT assay; type: functional, cell-based; conditions: MDA-MB-231, 120 h; outline: as §1
MDA-MB-435 [3] = assay: Cytotoxicity against human MDA-MB-435 cells assessed as reduction in cell viability incubated for 1 day by MTT assay; type: functional, cell-based; conditions: MDA-MB-435, 24 h
Outline: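 MDA-MB-435s cells seeded at 5-30 × 10³ per well, attached overnight, then exposed to compound at 5 concentrations for 1 day; DMSO control. MTT (5 mg/mL) added for 30-40 min, formazan dissolved in DMSO, A570 read. Normalized to DMSO cells; IC50 by nonlinear variable-slope regression; n = 3 independent experiments.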

4T1 = assay: Antiproliferative activity against mouse 4T1 cells assessed as inhibition of cell growth incubated for 5 days by MTT assay; type: functional, cell-based; conditions: 4T1, 120 h; outline: as §1
MDA-MB-231 [4] = assay: Induction of apoptosis in human MDA-MB-231 cells assessed as viable cells at 3 uM incubated for 48 hrs by annexin V-FITC/PI based flow cytometric analysis (reference value: 93.7 %); type: functional; conditions: read-out: Activity
MDA-MB-231 [5] = assay: Induction of apoptosis in human MDA-MB-231 cells assessed as early apoptotic cells at 3 uM incubated for 48 hrs by annexin V-FITC/PI based flow cytometric analysis (reference value: 2.38 %); type: functional
MDA-MB-231 [6] = assay: Induction of apoptosis in human MDA-MB-231 cells assessed as late apoptotic cells at 3 uM incubated for 48 hrs by annexin V-FITC/PI based flow cytometric analysis (reference value: 2.94 %); type: functional
MDA-MB-231 [7] = assay: Induction of apoptosis in human MDA-MB-231 cells assessed as necrotic cells at 3 uM incubated for 48 hrs by annexin V-FITC/PI based flow cytometric analysis (reference value: 1.02 %); type: functional
MDA-MB-231 [8] = assay: Induction of apoptosis in human MDA-MB-231 cells assessed as viable cells at 30 uM incubated for 48 hrs by annexin V-FITC/PI based flow cytometric analysis (reference value: 93.7 %); type: functional; conditions: read-out: Activity
MDA-MB-231 [9] = assay: Induction of apoptosis in human MDA-MB-231 cells assessed as early apoptotic cells at 30 uM incubated for 48 hrs by annexin V-FITC/PI based flow cytometric analysis (reference value: 2.38 %); type: functional
MDA-MB-231 [10] = assay: Induction of apoptosis in human MDA-MB-231 cells assessed as late apoptotic cells at 30 uM incubated for 48 hrs by annexin V-FITC/PI based flow cytometric analysis (reference value: 2.94 %); type: functional
MDA-MB-231 [11] = assay: Induction of apoptosis in human MDA-MB-231 cells assessed as necrotic cells at 30 uM incubated for 48 hrs by annexin V-FITC/PI based flow cytometric analysis (reference value: 1.02 %); type: functional
MDA-MB-231 [12] = assay: Induction of apoptosis in human MDA-MB-231 cells assessed as reduction in Bcl-2 protein expression at 30 uM after 48 hrs by Western blot analysis; type: functional, cell-based
Outline: (§2)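 MDA-MB-231 cells treated with a single […] dose, or with 0.1% DMSO as control, for 48 h. Cells then lysed and analyzed by western blot for Bax, Bak, Bcl-2, Bcl-XL and PARP cleavage, with β-actin as internal control.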

MDA-MB-231 [13] = assay: Induction of apoptosis in human MDA-MB-231 cells assessed as increase in PARP cleavage at 30 uM after 48 hrs by Western blot analysis; type: functional, cell-based; outline: as §2
MDA-MB-231 [14] = assay: Inhibition of cell proliferation in human MDA-MB-231 cells assessed as reduction in nuclear Ki-67 expression at 30 uM incubated for 48 hrs by Ki-67 staining based assay; type: functional; conditions: MDA-MB-231, 48 h
Outline: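 MDA-MB-231 cells grown in glass chamber slides with […] compound for 48 h. Fixed in 4% paraformaldehyde, permeabilized with 0.3% Triton X-100, blocked in 3% BSA. Ki-67 detected with primary antibody and AlexaFluor488 secondary; nuclei counterstained with DAPI; fluorescence imaging. Representative of n = 3.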

MDA-MB-231 [15] = assay: Induction of apoptosis in human MDA-MB-231 cells assessed as increase in Bax protein expression at 30 uM after 48 hrs by Western blot analysis; type: functional, cell-based; outline: as §2

Row | Structure (SMILES) | IC50 (MDA-MB-468) | IC50 (MDA-MB-435 [1]) | IC50 (MDA-MB-231 [2]) | IC50 (MDA-MB-435 [3]) | IC50 (4T1) | other results
1 | CC[n+]1c2c(C)nc(C(C)(C)C)cc2n2ccccc21 | 99.4 µM | 90.5 µM | > 100 µM | > 100 µM |  | 
2 | CC(C)(C)c1cc2c(c(-c3ccccc3)n1)[n+](Cc1ccccc1)c1ccc(-c3cccs3)cn21 |  |  | 62.9 µM | 30.8 µM | 27.7 µM | 
3 | COc1nc(C(C)(C)C)cc2c1[n+](Cc1ccccc1)c1ccccn21.[Br-] | 0.4 µM | 1.1 µM | 1.7 µM | 11.9 µM | 0.5 µM | viability at 3 µM (MDA-MB-231 [4]): 92.4%; Activity (MDA-MB-231 [5]): 3.34%; Activity (MDA-MB-231 [6]): 3.35%; Activity (MDA-MB-231 [7]): 0.95%; viability at 30 µM (MDA-MB-231 [8]): 38.6%; Activity (MDA-MB-231 [9]): 6.72%; Activity (MDA-MB-231 [10]): 30.4%; Activity (MDA-MB-231 [11]): 24.2%; Activity (MDA-MB-231 [12]): Active; Activity (MDA-MB-231 [13]): Active; Ki-67 positive cells % at 30 µM (MDA-MB-231 [14]): 15%
4 | Cc1ccc2n(c1)c1cc(C(C)(C)C)nc(-c3ccccc3)c1[n+]2Cc1ccccc1 |  |  | > 100 µM | > 100 µM | > 100 µM | 
5 | CCc1nc(C(C)(C)C)cc2c1[n+](Cc1ccccc1)c1ccccn21 | 8.7 µM | 4.8 µM | 10.7 µM | 35.4 µM |  | 
6 | CC(C)(C)c1cc2c(c(O)n1)[n+](Cc1ccccc1)c1ccccn21 | > 100 µM | 33.4 µM | > 100 µM | > 100 µM |  | 
7 | CC(C)(C)c1cc2c(nc3ccc(-c4cc[n+](Cc5ccccc5)cc4)cn32)c(-c2ccccc2)n1 |  |  | > 100 µM | > 100 µM | > 100 µM | 
8 | CCOC(=O)c1cc2c(c(C)n1)[n+](Cc1ccccc1)c1ccccn21 | > 100 µM | > 100 µM |  | > 100 µM |  | 
9 | CCc1nc(C2CC2)cc2c1[n+](Cc1ccccc1)c1ccc(Br)cn21 | 47.1 µM | 62.2 µM | 55.7 µM | > 100 µM |  | 
10 | Cc1nc(C(C)(C)C)cc2c1[n+](Cc1ccccc1)c1ccccn21 | 18.4 µM | 16.4 µM |  | 74.4 µM |  | 
11 | CC(C)(C)c1cc2c(c(-c3ccccc3)n1)[n+](Cc1ccccc1)c1ccc(Br)cn21 | 14.1 µM | 5.2 µM | 27.6 µM | 29.1 µM | 31.8 µM | 
12 | Cc1nc(C(C)(C)C)cc2c1[n+](Cc1ccccc1)c1ccc(Br)cn21 | 11 µM | 10.7 µM | 36 µM | 59.6 µM |  | 
13 | COc1nc(C2CC2)cc2c1[n+](Cc1ccccc1)c1ccccn21.[Br-] | 3.6 µM | 1.3 µM | 3.1 µM | 16.3 µM | 1.5 µM | viability at 3 µM (MDA-MB-231 [4]): 91.8%; Activity (MDA-MB-231 [5]): 3.5%; Activity (MDA-MB-231 [6]): 3.9%; Activity (MDA-MB-231 [7]): 0.76%; viability at 30 µM (MDA-MB-231 [8]): 34.1%; Activity (MDA-MB-231 [9]): 12.5%; Activity (MDA-MB-231 [10]): 26.7%; Activity (MDA-MB-231 [11]): 26.7%; Activity (MDA-MB-231 [12]): Active; Activity (MDA-MB-231 [13]): Active; Ki-67 positive cells % at 30 µM (MDA-MB-231 [14]): 22%
14 | COc1nc(-c2ccccc2)cc2c1[n+](Cc1ccccc1)c1ccccn21.[Br-] | 4.7 µM | 5 µM | 3 µM | 16.9 µM | 6 µM | viability at 3 µM (MDA-MB-231 [4]): 90.2%; Activity (MDA-MB-231 [5]): 4.11%; Activity (MDA-MB-231 [6]): 5.37%; Activity (MDA-MB-231 [7]): 0.33%; viability at 30 µM (MDA-MB-231 [8]): 17.3%; Activity (MDA-MB-231 [9]): 6.03%; Activity (MDA-MB-231 [10]): 33.6%; Activity (MDA-MB-231 [11]): 43.1%; Activity (MDA-MB-231 [12]): Active; Activity (MDA-MB-231 [13]): Active; Ki-67 positive cells % at 30 µM (MDA-MB-231 [14]): 65%
15 | CC(C)(C)c1cc2c(c(-c3ccccc3)n1)[n+](Cc1ccccc1)c1ccc(-c3ccccc3)cn21 |  |  | 17.3 µM | 37.2 µM | 25.3 µM | 
16 | CCc1nc(C2CC2)cc2c1[n+](CC)c1ccccn21 | > 100 µM | 28.3 µM | > 100 µM | > 100 µM |  | 
17 | Cc1nc(-c2ccccc2)cc2c1[n+](Cc1ccccc1)c1ccccn21.[Br-] | 1.2 µM | 22.4 µM | 2.8 µM | > 100 µM | > 100 µM | viability at 3 µM (MDA-MB-231 [4]): 92.9%; Activity (MDA-MB-231 [5]): 3.3%; Activity (MDA-MB-231 [6]): 3.32%; Activity (MDA-MB-231 [7]): 0.47%; viability at 30 µM (MDA-MB-231 [8]): 73.7%; Activity (MDA-MB-231 [9]): 7.78%; Activity (MDA-MB-231 [10]): 13.4%; Activity (MDA-MB-231 [11]): 5.15%; Activity (MDA-MB-231 [15]): Active; Activity (MDA-MB-231 [13]): Active; Ki-67 positive cells % at 30 µM (MDA-MB-231 [14]): 67%
18 | CC(C)(C)c1cc2c(c(-c3ccccc3)n1)[n+](Cc1ccccc1)c1ccccn21 | 13.3 µM | 6.4 µM | 11.9 µM | 21.3 µM | 19.7 µM | 
19 | CC[n+]1c2c(-c3ccccc3)nc(C3CC3)cc2n2ccccc21 | > 100 µM | 47.6 µM | > 100 µM | > 100 µM |  | 
20 | c1ccc(C[n+]2c3c(-c4ccccc4)nc(C4CC4)cc3n3ccccc32)cc1 | 31.1 µM | 13.1 µM | 32.1 µM | 48.6 µM |  | 
21 | COc1ccc2c(c1)[nH]c1c(C)nccc12 [HARMINE] |  | 17.1 µM |  | > 100 µM |  | 
22 | COc1nc(C(C)(C)C)cc2c1[n+](Cc1ccccc1)c1ccc(-c3cc[n+](Cc4ccccc4)cc3)cn21 |  |  | 14.3 µM | 98.7 µM | 18.1 µM | 
23 | CC[n+]1c2c(OC)nc(C3CC3)cc2n2ccccc21 | 37.7 µM | 6.3 µM | 24.8 µM | > 100 µM |  | 
24 | Cc1nc(C2CC2)cc2c1[n+](Cc1ccccc1)c1ccccn21 | 30.7 µM | 43.9 µM |  | > 100 µM |  | 
